Source: paper PMC12219203 (Nature Communications, 2025)

Assays:
[1] = system: NF-κB p65 and MAPK p38 phosphorylation in WT BMDMs; experiment: Immunoblot of p65 and p38 phosphorylation in WT BMDMs; type: cell-based, mouse; conditions: GM 5 mM
In short: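 Bone-marrow macrophages from WT or Tlr4-/- C57BL/6J mice were stimulated directly with 5 mM test compound or 500 ng/mL LPS. Cells were lysed in Tris/SDS/Triton buffer with protease and phosphatase inhibitors plus 10 mM DTT and boiled, then run on SDS-PAGE and transferred to PVDF. Blots were probed with rabbit antibodies to total or phospho-p65, total or phospho-p38 and GAPDH (1:1000, 4 °C overnight), then HRP anti-rabbit (1:5000).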

mTLR2 = mTLR2 (Mus musculus, UniProt Q9QUN7); experiment: HEK-Blue mTLR2 SEAP reporter assay; type: cell-based; conditions: GM 2, 1, 0.5 mM, 24 h, n = 6
In short: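 HEK-Blue mTLR2 cells were seeded at 50,000 cells/well in complete DMEM. After 6 h the medium was changed to serum-free DMEM and test compound was added for 24 h. Secreted SEAP was read by mixing supernatant 1:4 with Quanti-Blue, incubating 6 h at 37 °C and measuring absorbance at 620 nm. Values were blanked against water-treated wells.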

WT C57BL/6 J mice = experiment: DSS-induced colitis model in WT mice; type: in vivo, mouse; conditions: GM 10 mg/kg i.p. daily
In short: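 Male SPF C57BL/6J mice aged 7–8 weeks, WT or Tlr4-/- (bred in house), were age-, weight- and sex-matched. They drank 3% (w/v) DSS water for 7 days and were then euthanised. Test compound (10 mg/kg) or PBS (5 mL/kg) was given i.p. daily from 2 days before DSS until the end. Body weight was recorded daily.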

[2] = GM abundance in mouse gut after intraperitoneal injection; type: in vivo; conditions: mice, i.p. injection of GM; LC-MS
NOD2 = experiment: HEK-Blue NOD2 SEAP reporter assay; type: cell-based, human; conditions: MDP, M-AE 200 nM; GM, M 20 μM; 18 h
In short: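 HEK-Blue hNod1 or hNod2 cells were seeded at 50,000 cells/well in DMEM/10% FBS without selection antibiotics and stimulated at once for 18 h (n = 3). Supernatant was mixed 1:4 with Quanti-Blue and incubated 6 h at 37 °C, and absorbance was read at 620 nm. Values were blanked against water-treated wells, and the respective parental Null cell readouts were subtracted.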

mTLR4 = mTLR4 (Mus musculus, UniProt Q9JHF9+Q9QUK6); experiment: HEK-Blue mTLR4 SEAP reporter assay; type: cell-based; conditions: 24 h
RAW264.7 cells = experiment: Cytokine expression in RAW264.7 macrophages; type: cell-based, mouse; conditions: GM 1-4 mM, M 4 mM, 24 h
In short: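 RAW264.7 cells were kept in high-glucose IMDM with HEPES, 5% heat-inactivated FBS and penicillin/streptomycin at 37 °C, 5% CO2. They were exposed to test compounds for 24 h (n = 4). Total RNA was extracted with a column kit, and TNF-α and IL-6 transcripts were quantified by RT-qPCR using the 2-ΔΔCt method, normalised to β-act.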

[3] = system: NF-κB signaling in RAW-Dual WT cells; experiment: RAW-Dual WT NF-κB reporter; type: cell-based, mouse; conditions: 24 h
In short: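 RAW-Dual cells (WT or Tlr4-/-) were seeded at 100,000 cells/well in complete DMEM without selection antibiotics, 24 h before treatment. Test compounds were added for 24 h (n = 3). NF-κB-driven SEAP was read by mixing supernatant 1:4 with Quanti-Blue, incubating 6 h at 37 °C and measuring absorbance at 620 nm, blanked against water-treated wells.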

[4] = system: WT bone-marrow-derived macrophages (BMDMs); experiment: Cytokine gene expression in WT BMDMs; type: cell-based, mouse; conditions: GM 2-8 mM, M 8 mM
In short: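 Marrow was flushed from the femur and tibia of female SPF C57BL/6J mice and red cells were lysed (NH4Cl/KHCO3). Cells at 200,000 cells/mL were differentiated for 6 days in IMDM with 20 ng/mL GM-CSF or 10% L929 supernatant, then switched to serum-free IMDM. Test compounds were added for 24 h (n = 3). Cytokine transcripts were measured by RT-qPCR (2-ΔΔCt, normalised to β-act).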

[5] = system: IRF signaling in RAW-Dual Tlr4-/- cells; experiment: RAW-Dual Tlr4-/- IRF reporter; type: cell-based, mouse; conditions: 24 h
In short: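 RAW-Dual Tlr4-/- cells were seeded at 100,000 cells/well without selection antibiotics, 24 h before a 24 h exposure to test compounds. IRF-driven secreted luciferase was measured by mixing 20 µL supernatant with 50 µL Quanti-Luc 4 and reading luminescence immediately.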

WT mice sera = experiment: Multiplex immunoassay of serum cytokines and chemokines in mice; type: in vivo, mouse; conditions: GM 10 mg/kg i.p. daily, no DSS
In short: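 Mice received daily intraperitoneal injections, with PBS (5 mL/kg) as vehicle. Serum was analysed with a bead-based inflammatory cytokine/chemokine panel according to the kit protocol, read on a flow cytometer with a high-throughput sampler.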

[6] = system: murine bone marrow-derived dendritic cells (cDC2); experiment: CD80/86 surface expression in cDC2s of BMDCs; type: cell-based, mouse; conditions: 50, 100, 200 μM, 18 h
In short: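 Bone marrow from femur and tibia of C57BL/6J female mice was red-cell-lysed and plated at 2,000,000 cells/mL in medium with FLT3 ligand-containing supernatant, with feeding on days 3 and 6. DCs were reseeded at 2,000,000 cells/well and stimulated 18 h. Cells were Fc-blocked, stained with anti-CD80, anti-CD86 and live/dead dye, and analysed by flow cytometry as MFI in gated cDC2s.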

Tlr4-/- BMDMs = experiment: RNAseq of Tlr4-/- BMDMs; type: cell-based, mouse; conditions: GM 8 mM, 24 h, n = 3
In short: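 BMDMs were differentiated 6 days from mouse bone marrow with GM-CSF or L929 supernatant at 800,000 cells/well, switched to serum-free IMDM and stimulated 24 h; MDP 0.4 mM was run alongside. Total RNA was extracted for RNAseq. Differentially expressed genes were called at p < 0.01 and logFC > 1 and plotted as mean heatmaps; n = 3.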

Sequence of mTLR4 (Q9QUK6 26-835): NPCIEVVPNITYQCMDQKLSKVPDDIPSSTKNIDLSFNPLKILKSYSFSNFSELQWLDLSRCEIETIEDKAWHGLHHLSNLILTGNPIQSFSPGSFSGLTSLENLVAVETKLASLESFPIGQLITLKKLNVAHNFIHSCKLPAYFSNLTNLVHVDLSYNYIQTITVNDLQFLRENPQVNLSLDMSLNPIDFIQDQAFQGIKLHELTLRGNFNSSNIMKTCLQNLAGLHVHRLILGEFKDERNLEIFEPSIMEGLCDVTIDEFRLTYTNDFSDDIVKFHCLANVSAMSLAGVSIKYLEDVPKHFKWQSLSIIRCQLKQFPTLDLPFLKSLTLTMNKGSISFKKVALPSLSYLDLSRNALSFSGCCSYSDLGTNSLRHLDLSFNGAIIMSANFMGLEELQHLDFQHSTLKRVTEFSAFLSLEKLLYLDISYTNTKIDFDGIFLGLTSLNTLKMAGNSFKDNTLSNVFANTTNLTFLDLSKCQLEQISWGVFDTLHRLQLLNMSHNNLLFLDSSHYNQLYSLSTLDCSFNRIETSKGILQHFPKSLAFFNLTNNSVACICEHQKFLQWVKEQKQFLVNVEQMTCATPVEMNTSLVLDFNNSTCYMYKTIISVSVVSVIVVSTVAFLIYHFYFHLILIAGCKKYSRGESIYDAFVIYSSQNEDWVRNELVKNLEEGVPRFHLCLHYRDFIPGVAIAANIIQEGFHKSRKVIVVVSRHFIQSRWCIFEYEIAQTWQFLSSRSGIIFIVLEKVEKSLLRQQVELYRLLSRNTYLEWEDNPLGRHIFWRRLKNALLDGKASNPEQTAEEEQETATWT
Sequence of mTLR4 (Q9JHF9 19-160): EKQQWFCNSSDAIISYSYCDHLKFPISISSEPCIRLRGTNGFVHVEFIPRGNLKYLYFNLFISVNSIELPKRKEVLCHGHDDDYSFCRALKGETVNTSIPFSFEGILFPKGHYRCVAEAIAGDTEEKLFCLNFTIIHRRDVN
Sequence of mTLR2 (Q9QUN7 25-784): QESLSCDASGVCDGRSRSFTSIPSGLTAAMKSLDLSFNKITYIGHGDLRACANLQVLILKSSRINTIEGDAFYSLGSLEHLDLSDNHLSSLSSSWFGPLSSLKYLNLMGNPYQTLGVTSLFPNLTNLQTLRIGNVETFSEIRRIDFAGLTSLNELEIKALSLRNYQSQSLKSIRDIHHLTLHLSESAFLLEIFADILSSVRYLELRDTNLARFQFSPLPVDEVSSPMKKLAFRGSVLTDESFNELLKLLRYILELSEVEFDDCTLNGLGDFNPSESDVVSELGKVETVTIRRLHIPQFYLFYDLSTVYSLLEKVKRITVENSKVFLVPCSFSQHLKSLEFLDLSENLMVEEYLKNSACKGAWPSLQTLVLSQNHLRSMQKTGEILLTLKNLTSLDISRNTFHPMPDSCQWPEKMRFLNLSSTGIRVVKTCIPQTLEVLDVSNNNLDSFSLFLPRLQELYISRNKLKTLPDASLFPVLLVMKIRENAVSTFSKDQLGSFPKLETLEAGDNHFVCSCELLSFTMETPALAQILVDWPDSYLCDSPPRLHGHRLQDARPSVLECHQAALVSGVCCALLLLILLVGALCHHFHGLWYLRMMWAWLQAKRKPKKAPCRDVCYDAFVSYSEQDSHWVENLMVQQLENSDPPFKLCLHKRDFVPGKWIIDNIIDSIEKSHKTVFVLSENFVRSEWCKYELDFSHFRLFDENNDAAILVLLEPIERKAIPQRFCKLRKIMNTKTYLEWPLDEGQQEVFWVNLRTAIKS

CC(=O)N[C@H]1[C@H](O[C@H]2[C@H](O[C@H](C)C(=O)O)[C@@H](NC(C)=O)C(O)O[C@@H]2CO)O[C@H](CO)[C@@H](O)[C@@H]1O (stereo partly drawn) [GM, N-acetylglucosamine-β−1,4-N-acetylmuramic acid]
p65 and p38 phosphorylation in WT BMDMs [1]: mild increase in phosphorylation | Activation of HEK-Blue mTLR2 reporter cells (in words) (mTLR2): does not activate | H&E-stained colonic tissue, WT DSS mice (WT C57BL/6 J mice; 3% DSS): reduced epithelial erosion and mononuclear cell infiltration | Colonic Il10, WT DSS mice (WT C57BL/6 J mice; 3% DSS, RT-qPCR): no significant change in Il10 was observed | Colonic cytoprotective factors Keap1 and Hspb1, WT DSS mice (WT C57BL/6 J mice; 3% DSS, RT-qPCR): upregulated | Colonic expression of Tnfa, Il1b, Ccl2, WT DSS mice (WT C57BL/6 J mice; 3% DSS, RT-qPCR): significantly suppressed | Morbidity in mice (WT C57BL/6 J mice; without DSS treatment): did not result in any morbidity in mice | Abundance in the mouse gut after intraperitoneal injection [2]: temporally increased its abundance in the mouse gut | NOD2 activation in HEK-Blue reporter cells (in words) (NOD2): unable to activate NOD1/2 | Activity in HEK-Blue mTLR4 reporter cells under polymyxin B titration (in words) (mTLR4; GM 1 mM, polymyxin B 0, 0.1, 1, 10 kU): unaffected by polymyxin B titration | TLR4 stimulation in HEK-Blue mTLR4 reporter cells (in words) (mTLR4; disaccharides 0.5 or 1 mM, GM-A and GM-AE 1 mM): stimulate TLR4 | Immuno-stimulatory activity (TNF-α, IL-6) in RAW264.7 (in words) (RAW264.7 cells): dose-dependent immuno-stimulatory activity | NF-κB signaling in RAW-Dual WT cells (in words) [3]: dose-dependent activation of both NF-κB and IRF signaling | Immuno-stimulatory activity (TNF-α, IL-6) in BMDMs (in words) [4]: dose-dependent immuno-stimulatory activity | IRF signaling in RAW-Dual Tlr4-/- cells (in words) [5]: minimal activity | Circulating cytokines and chemokines in mice, GM alone (WT mice sera): does not significantly alter circulating cytokines and chemokines in mice | CD80/86 surface markers in cDC2 population of BMDCs (in words) [6]: upregulates CD80/86 surface marker expressions | Cytokine and chemokine genes by RNAseq, Tlr4-/- BMDMs (Tlr4-/- BMDMs): fails to induce the expression of these genes
